Reference: ChEMBL document CHEMBL1134651, “Acyl substitution at the ortho position of anilides enhances oral bioavailability of thiophene sulfonamides: TBC3214, an ETA selective endothelin antagonist” (J Med Chem, 2001)

Key:
[1] = molecular target: Endothelin receptor, ET-A/ET-B (Homo sapiens) (UniProt P24530+P25101); test: Relative affinity for human ETA over ETB receptors.; assay type: protein assay
[2] = molecular target: T1, Endothelin-1 receptor (Homo sapiens, UniProt P25101); test: Inhibitory concentration was determined against selective Endothelin A receptor
T1 sequence (P25101 whole entry): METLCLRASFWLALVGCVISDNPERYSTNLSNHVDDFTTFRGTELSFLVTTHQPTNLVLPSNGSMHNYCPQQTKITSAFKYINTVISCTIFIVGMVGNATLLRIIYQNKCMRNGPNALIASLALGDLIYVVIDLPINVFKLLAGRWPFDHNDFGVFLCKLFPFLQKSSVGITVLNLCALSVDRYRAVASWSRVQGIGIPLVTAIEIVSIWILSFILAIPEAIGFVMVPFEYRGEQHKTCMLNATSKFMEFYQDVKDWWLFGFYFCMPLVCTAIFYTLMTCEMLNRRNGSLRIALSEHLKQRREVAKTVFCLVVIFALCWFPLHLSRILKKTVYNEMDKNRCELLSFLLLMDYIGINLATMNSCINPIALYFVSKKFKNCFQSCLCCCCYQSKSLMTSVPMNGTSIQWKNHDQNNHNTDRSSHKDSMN

[3] = Oral absorption expressed as peak plasma conc (Cmax) after oral dosing of 50 mg/kg in rat; assay type: ADME, organism-based; set-up: dose 50 mg/kg, route oral
Procedure, shortened: (§1)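 Rats given compound orally at 50 mg/kg. Serial 200 μL blood samples drawn from the tail vein into heparin-coated microhematocrit tubes at selected times. Red cells removed at once by centrifugation; plasma stored at -80 °C, proteins precipitated with acetonitrile, drug measured by HPLC. Absorption reported as peak plasma concentration (Cmax) and AUC extrapolated to infinity.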

[4] = Oral absorption expressed as Area under curve was determined; assay type: ADME; set-up: concentration or dose not given beside the values; procedure, shortened: as §1
[5] = Oral bioavailability in rat; assay type: ADME, organism-based; details: in vivo
[6] = Oral bioavailability was evaluated in dog.; assay type: ADME, organism-based, Canis lupus familiaris; details: in vivo
[7] = Oral bioavailability was evaluated in cat.; assay type: ADME, organism-based, Felis catus; details: in vivo
[8] = Half life period in plasma was determined; assay type: ADME, cell-free

Endothelin receptor, ET-A/ET-B (Homo sapiens), sequence (P24530 whole entry, looked up, one chain of several): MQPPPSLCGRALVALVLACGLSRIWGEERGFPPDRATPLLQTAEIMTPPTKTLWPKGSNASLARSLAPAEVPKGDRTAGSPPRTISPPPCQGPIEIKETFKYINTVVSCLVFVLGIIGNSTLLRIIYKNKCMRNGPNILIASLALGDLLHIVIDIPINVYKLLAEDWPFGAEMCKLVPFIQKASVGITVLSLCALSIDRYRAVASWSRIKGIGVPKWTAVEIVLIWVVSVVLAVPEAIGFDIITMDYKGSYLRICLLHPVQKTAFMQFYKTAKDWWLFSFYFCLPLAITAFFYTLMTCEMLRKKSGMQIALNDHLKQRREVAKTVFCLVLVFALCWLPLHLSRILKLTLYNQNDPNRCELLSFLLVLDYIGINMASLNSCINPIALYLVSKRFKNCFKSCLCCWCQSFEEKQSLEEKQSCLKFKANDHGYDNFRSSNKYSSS

SMILES | Selectivity [1] | IC50 [2] [nM] | Cmax [3] [ng/mL] | AUC [4] [µg·h/mL] | bioavailability [5] [%] | bioavailability [6] [%] | bioavailability [7] [%] | half-life [8] [h]
Cc1noc(NS(=O)(=O)c2ccsc2C(=O)Nc2ccc3c(c2)OCO3)c1Br | 500 |  |  |  |  |  |  | 
Cc1cc(C)c(NC(=O)c2sccc2S(=O)(=O)Nc2onc(C)c2Cl)c(C(=O)C(C)C)c1 | 14000 | 0.12 | 59200 | 298 |  |  |  | 
Cc1ccc(NC(=O)c2sccc2S(=O)(=O)Nc2onc(C)c2Cl)cc1 | 940 |  |  |  |  |  |  | 
Cc1noc(NS(=O)(=O)c2ccsc2C(=O)Cc2ccc3c(c2)OCO3)c1Cl | 300 |  |  |  |  |  |  | 
Cc1cc2c(cc1CC(=O)c1sccc1S(=O)(=O)Nc1onc(C)c1C)OCO2 | 10000 |  |  |  | ~100 |  |  | 
CC(=O)c1cc2c(cc1NC(=O)c1sccc1S(=O)(=O)Nc1onc(C)c1Cl)OCO2 | 3000 |  |  |  | 27 |  |  | 
Cc1cc2c(cc1CC(=O)c1sccc1S(=O)(=O)Nc1onc(C)c1Cl)OCO2 | 7000 |  |  |  |  |  |  | 
Cc1noc(NS(=O)(=O)c2ccsc2C(=O)Nc2cc3c(cc2C#N)OCO3)c1Cl | 12000 |  |  |  | 8 |  |  | 

Other lines, results leading:

Selectivity [1] | IC50 [2] [nM] | Cmax [3] [ng/mL] | AUC [4] [µg·h/mL] | bioavailability [5] [%] | bioavailability [6] [%] | bioavailability [7] [%] | half-life [8] [h] | SMILES
14600 | 0.17 | 13000 | 45.8 |  |  |  |  | Cc1cc(C)c(NC(=O)c2sccc2S(=O)(=O)Nc2onc(C)c2C)c(C)c1CC#N
10900 | 0.19 | 48200 | 118 |  |  |  |  | Cc1cc(C)c(NC(=O)c2sccc2S(=O)(=O)Nc2onc(C)c2Cl)c(C)c1O
10800 | 0.14 | 2600 | 15.8 |  |  |  |  | Cc1cc(C)c(CC(=O)c2sccc2S(=O)(=O)Nc2onc(C)c2Cl)c(C)c1O
8500 | 0.1 | 53900 | 171 |  |  |  |  | Cc1cc(C)c(NC(=O)c2sccc2S(=O)(=O)Nc2noc(C)c2Cl)c(C)c1CC#N
7000 | 0.17 | 35900 | 103 |  |  |  |  | Cc1cc(C)c(NC(=O)c2sccc2S(=O)(=O)Nc2onc(C)c2Cl)c(C)c1
32900 |  | 42000 | 59.9 |  |  |  |  | Cc1cc(C)c(NC(=O)c2sccc2S(=O)(=O)Nc2onc(C)c2Cl)c(C)c1CC#N
442000 | 0.04 | 57600 | 272 | 25 | 70 | 42 | 4 | CC(=O)c1cc(C)cc(C)c1NC(=O)c1sccc1S(=O)(=O)Nc1onc(C)c1Cl
 | 0.43 | 21800 | 47 |  |  |  |  | CCc1cc(C)cc(C)c1NC(=O)c1sccc1S(=O)(=O)Nc1onc(C)c1Cl
